Reference: ChEMBL document CHEMBL2150901, “Synthesis and biological activity of tricyclic cycloalkylimidazo-, pyrimido- and diazepinopurinediones” (Eur J Med Chem, 2011)
Active and inactive are the calls of the source. The rule behind the calls is not given here.

Columns and labels:
Mus musculus [1] = test: Anticonvulsant activity in F1 albino mouse assessed as protection against maximal electroshock-induced seizures at 100 mg/kg, ip after 0.25 hrs; assay type: functional, organism-based; parameters: dose 100 mg/kg
How it was run: (§1)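 Male albino F-1 mice (18–25 g), groups of 1–5 (rotorod 2–8). Compound given ip as a suspension in 0.5% methylcellulose at 30, 100 and 300 mg/kg. Seizures by maximal electroshock or subcutaneous pentylenetetrazole; neurotoxicity by rotorod. Read at 0.5 and 4 h, with some at 0.25, 1 and 2 h. Value is the minimum active dose, with protected (or toxic)/tested animals.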

Rattus norvegicus [2] = test: Anticonvulsant activity in Sprague-Dawley albino rat assessed as protection against subcutaneous pentylenetetrazole-induced seizures at 50 mg/kg, po after 2 hrs; assay type: functional, organism-based; parameters: dose 50 mg/kg
How it was run: (§2)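 Male Sprague-Dawley albino rats (100–150 g), groups of 4. Oral suspension in 0.5% methylcellulose/water. Protection assessed by maximal electroshock or subcutaneous pentylenetetrazole; motor impairment by rotorod. Time points 0.25–4 h. Value is protected (or toxic)/tested animals.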

Mus musculus [3] = test: Anticonvulsant activity in F1 albino mouse assessed as protection against maximal electroshock-induced seizures at 300 mg/kg, ip after 4 hrs; assay type: functional, organism-based; parameters: dose 300 mg/kg; how it was run: as §1
Adenosine receptor A1 = biological target: T1, Adenosine receptor A1 (Rattus norvegicus, UniProt P25099); test: Displacement of [3H]CCPA from adenosine A1 receptor in rat brain cortical membrane; assay type: cell membranes
T1 sequence (P25099 whole entry): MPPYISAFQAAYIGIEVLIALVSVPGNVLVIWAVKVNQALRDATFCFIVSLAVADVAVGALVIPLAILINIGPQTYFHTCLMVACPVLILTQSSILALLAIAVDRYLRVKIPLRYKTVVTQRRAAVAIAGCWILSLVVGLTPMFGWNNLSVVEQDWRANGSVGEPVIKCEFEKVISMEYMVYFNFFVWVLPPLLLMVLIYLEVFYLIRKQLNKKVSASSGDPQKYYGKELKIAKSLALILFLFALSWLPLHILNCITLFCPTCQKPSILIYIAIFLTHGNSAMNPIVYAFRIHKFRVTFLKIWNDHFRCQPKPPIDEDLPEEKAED

Mus musculus [4] = test: Anticonvulsant activity in F1 albino mouse assessed as protection against subcutaneous pentylenetetrazole-induced seizures at 100 mg/kg, ip after 0.5 hrs; assay type: functional, organism-based; parameters: dose 100 mg/kg; how it was run: as §1
Mus musculus [5] = test: Neurotoxicity in F1 albino mouse assessed as minimal motor impairment at 300 mg/kg, ip after 0.25 hrs by rotorod test; assay type: toxicity, organism-based; parameters: dose 300 mg/kg, route intraperitoneal; settings: in vivo; how it was run: as §1
Adenosine receptor A2b = biological target: T2, Adenosine receptor A2b (Homo sapiens, UniProt P29275); test: Displacement of [3H]ZM241385 from human adenosine A2B receptor expressed in CHO cells; assay type: cell-based
T2 sequence (P29275 whole entry): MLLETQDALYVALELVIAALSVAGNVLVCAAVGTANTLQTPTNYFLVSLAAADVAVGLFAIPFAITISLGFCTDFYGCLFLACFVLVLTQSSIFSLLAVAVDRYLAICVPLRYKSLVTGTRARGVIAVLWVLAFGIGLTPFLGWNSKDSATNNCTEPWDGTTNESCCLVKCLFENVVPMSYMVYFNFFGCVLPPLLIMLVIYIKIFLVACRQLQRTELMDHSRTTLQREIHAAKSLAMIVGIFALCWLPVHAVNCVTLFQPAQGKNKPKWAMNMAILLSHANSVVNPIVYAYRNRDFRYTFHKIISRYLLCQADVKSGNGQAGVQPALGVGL

Rattus norvegicus [6] = test: Neurotoxicity in Sprague-Dawley albino rat assessed as minimal motor impairment at 30 mg/kg, po after 0.25 hrs by rotorod test; assay type: toxicity, organism-based; parameters: dose 30 mg/kg, route oral; settings: in vivo; how it was run: as §2
Adenosine receptor A2a [7] = biological target: Adenosine receptor A2a (Homo sapiens, UniProt P29274); test: Antagonist activity human recombinant adenosine A2A receptor expressed in CHO cells assessed as inhibition of NECA-mediated [3H]cAMP accumulation after 15 mins by liquid scintillation counting; assay type: functional, cell-based
Chain of Adenosine receptor A2a (Homo sapiens, UniProt P29274) (P29274 whole entry): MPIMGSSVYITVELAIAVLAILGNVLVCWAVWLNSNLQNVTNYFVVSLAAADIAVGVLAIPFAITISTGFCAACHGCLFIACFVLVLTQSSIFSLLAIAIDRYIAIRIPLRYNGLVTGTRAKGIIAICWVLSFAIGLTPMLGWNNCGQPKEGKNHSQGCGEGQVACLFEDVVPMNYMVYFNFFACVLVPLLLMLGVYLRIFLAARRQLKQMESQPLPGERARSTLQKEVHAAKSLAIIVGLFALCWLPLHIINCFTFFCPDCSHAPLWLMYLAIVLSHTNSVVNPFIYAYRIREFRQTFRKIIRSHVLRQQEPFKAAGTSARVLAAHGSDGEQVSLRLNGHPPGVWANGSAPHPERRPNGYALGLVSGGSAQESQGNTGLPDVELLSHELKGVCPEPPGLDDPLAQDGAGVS
How it was run: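 Stably transfected CHO cells (human A2A), 200,000 cells/well, washed and preincubated 2 h at 37 °C in HBSS (pH 7.3) with 1 U/ml adenosine deaminase. Ro20-1724 (final 40 µM) added for 15 min. NECA dilutions ± a single test concentration in HBSS with 5% DMSO, in triplicate, for 15 min. Hot-lysis; cAMP quantified by [3H]cAMP competition against a standard curve; three separate experiments.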

Rattus norvegicus [8] = test: Neurotoxicity in Sprague-Dawley albino rat assessed as minimal motor impairment at 30 mg/kg, po after 1 hr by rotorod test; assay type: toxicity, organism-based; parameters: dose 30 mg/kg, route oral; settings: in vivo; how it was run: as §2
Adenosine receptor A2a [9] = biological target: Adenosine receptor A2a (Rattus norvegicus, UniProt P30543); test: Displacement of [3H]MSX-2 from adenosine A2A receptor in rat brain striatal membrane; assay type: cell membranes
Chain of Adenosine receptor A2a (Rattus norvegicus, UniProt P30543) (P30543 whole entry): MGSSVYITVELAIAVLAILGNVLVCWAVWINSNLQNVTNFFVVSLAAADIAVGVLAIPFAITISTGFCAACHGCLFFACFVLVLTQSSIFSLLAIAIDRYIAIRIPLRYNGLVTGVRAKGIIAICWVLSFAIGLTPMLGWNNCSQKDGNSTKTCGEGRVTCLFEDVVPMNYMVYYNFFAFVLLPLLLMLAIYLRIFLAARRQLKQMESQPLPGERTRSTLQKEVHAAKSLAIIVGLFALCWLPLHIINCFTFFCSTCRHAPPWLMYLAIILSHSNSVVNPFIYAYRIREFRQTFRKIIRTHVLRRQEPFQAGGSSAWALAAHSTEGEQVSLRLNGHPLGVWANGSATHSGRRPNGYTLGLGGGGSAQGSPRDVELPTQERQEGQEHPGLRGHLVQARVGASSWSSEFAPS

[10] = biological target: T3, Adenosine receptor A3 (Homo sapiens) (UniProt P0DMS8); test: Displacement of [3H]PSB-11 from human recombinant adenosine A3 receptor expressed in CHO cells at 10 uM; assay type: cell-based
T3 sequence (whole entry): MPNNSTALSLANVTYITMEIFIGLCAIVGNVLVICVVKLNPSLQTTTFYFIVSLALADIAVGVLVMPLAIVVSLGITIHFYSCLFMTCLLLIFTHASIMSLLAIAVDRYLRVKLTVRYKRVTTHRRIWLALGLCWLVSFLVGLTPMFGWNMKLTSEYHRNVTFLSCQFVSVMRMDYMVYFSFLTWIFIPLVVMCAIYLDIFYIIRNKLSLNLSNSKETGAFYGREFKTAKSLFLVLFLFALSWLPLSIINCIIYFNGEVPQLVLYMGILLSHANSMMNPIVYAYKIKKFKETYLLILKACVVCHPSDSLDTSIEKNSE
How it was run: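 CHO cell membranes expressing the human receptor. Radioligands: A1 [3H]CCPA; A2B [3H]ZM241385 or [3H]PSB-603; A3 [3H]PSB-11. […] Potent compounds run at 6–7 concentrations spanning 3 orders of magnitude; Ki ± SEM.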

Rattus norvegicus [11] = test: Anticonvulsant activity in Sprague-Dawley albino rat assessed as protection against subcutaneous pentylenetetrazole-induced seizures at 50 mg/kg, po after 0.25 hrs; assay type: functional, organism-based; parameters: dose 50 mg/kg; how it was run: as §2
Mus musculus [12] = test: Neurotoxicity in F1 albino mouse assessed as minimal motor impairment at 300 mg/kg, ip after 0.5 hrs by rotorod test; assay type: toxicity, organism-based; parameters: dose 300 mg/kg, route intraperitoneal; settings: in vivo; how it was run: as §1
Mus musculus [13] = test: Anticonvulsant activity in F1 albino mouse assessed as protection against subcutaneous pentylenetetrazole-induced seizures at 300 mg/kg, ip after 1 hr; assay type: functional, organism-based; parameters: dose 300 mg/kg; how it was run: as §1
Rattus norvegicus [14] = test: Neurotoxicity in Sprague-Dawley albino rat assessed as minimal motor impairment at 30 mg/kg, po after 4 hrs by rotorod test; assay type: toxicity, organism-based; parameters: dose 30 mg/kg, route oral; settings: in vivo
How it was run: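 Male Sprague-Dawley albino rats (100–150 g), groups of 4, dosed orally with a suspension in 0.5% methylcellulose/water. Neurotoxicity was scored as minimal motor impairment on the rotorod at 0.25, 0.5, 1 and 4 h. Results are reported as animals showing toxicity per animals tested.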

Adenosine receptor A3 = biological target: T4, Adenosine receptor A3 (Homo sapiens, UniProt P0DMS8); test: Displacement of [3H]PSB-11 from human recombinant adenosine A3 receptor expressed in CHO cells; assay type: cell-based
T4 sequence (P0DMS8 whole entry): T3 sequence (whole entry)

Rattus norvegicus [15] = organism: Rattus norvegicus; test: Selectivity ratio of Ki for adenosine A1 receptor in rat brain cortical membrane to Ki for adenosine A2A receptor in rat brain striatal membrane; assay type: cell membranes
How it was run: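 Ki ratios from radioligand competition binding. Rat A1 used brain cortical membranes and rat A2A used brain striatal membranes. Human A1 and A2A used membranes of CHO cells expressing the receptors. A1 radioligand [³H]CCPA; A2A radioligand [³H]MSX-2. Potent compounds were tested at 6–7 concentrations spanning 3 orders of magnitude.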

Cn1c(=O)c2c(nc3n2CCCN3CC2CC2)n(C)c1=O
Activity (Mus musculus [1]): Active
Activity (Rattus norvegicus [2]): inactive
Activity (Mus musculus [3]): inactive
Ki (Adenosine receptor A1): 2390 nM
Activity (Mus musculus [4]): Active
Activity (Mus musculus [5]): Non-toxic
Ki (Adenosine receptor A2b): 12500 nM
Activity (Rattus norvegicus [6]): Non-toxic
Kb (Adenosine receptor A2a [7]): 220 nM
Activity (Rattus norvegicus [8]): Non-toxic
Ki (Adenosine receptor A2a [9]): 980 nM
inhibition [10]: 1%
Activity (Rattus norvegicus [11]): inactive
Activity (Mus musculus [12]): Toxic
Activity (Mus musculus [13]): inactive
Activity (Rattus norvegicus [14]): Non-toxic
Ki (Adenosine receptor A3): > 10000 nM
Ratio Ki (Rattus norvegicus [15]): 2
